According to ChEMBL document CHEMBL1158804, “Lupane triterpenoids from Maytenus species” (J Nat Prod, 2005):
≈ marks a conversion by molar mass, not a printed value. Calls of active or inactive are those of the source. No cut-off for these calls is given here.

Experiments:
Staphylococcus aureus = test: Antibacterial activity against Staphylococcus aureus ATCC 6538 up to 40 ug/mL by broth microdilution method; type: functional, organism-based
Procedure, shortened: (§1)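 Compounds are dissolved in DMSO. The minimal inhibitory concentration is estimated by broth microdilution.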

[1] = system: Staphylococcus epidermidis; test: Antibacterial activity against Staphylococcus epidermidis CECT 232 up to 40 ug/mL by broth microdilution method; type: functional, organism-based; procedure, shortened: as §1
[2] = system: Staphylococcus saprophyticus; test: Antibacterial activity against Staphylococcus saprophyticus CECT 235 up to 40 ug/mL by broth microdilution method; type: functional, organism-based; procedure, shortened: as §1
Enterococcus faecalis = test: Antibacterial activity against Enterococcus faecalis CECT 795 up to 40 ug/mL by broth microdilution method; type: functional, organism-based; procedure, shortened: as §1
Bacillus subtilis = test: Antibacterial activity against Bacillus subtilis CECT 39 up to 40 ug/mL by broth microdilution method; type: functional, organism-based; procedure, shortened: as §1
Bacillus cereus = test: Antibacterial activity against Bacillus cereus CECT 496 up to 40 ug/mL by broth microdilution method; type: functional, organism-based; procedure, shortened: as §1
Bacillus pumilus = test: Antibacterial activity against Bacillus pumilus CECT 29 up to 40 ug/mL by broth microdilution method; type: functional, organism-based; procedure, shortened: as §1
Priestia megaterium = test: Antibacterial activity against Bacillus megaterium CECT 44 up to 40 ug/mL by broth microdilution method; type: functional, organism-based; procedure, shortened: as §1
[3] = system: Mycolicibacterium smegmatis; test: Antibacterial activity against Mycobacterium smegmatis CECT 3032 up to 40 ug/mL by broth microdilution method; type: functional, organism-based; procedure, shortened: as §1
Escherichia coli = test: Antibacterial activity against Escherichia coli CECT 99 up to 40 ug/mL by broth microdilution method; type: functional, organism-based; procedure, shortened: as §1
Proteus mirabilis = test: Antibacterial activity against Proteus mirabilis CECT170 up to 40 ug/mL by broth microdilution method; type: functional, organism-based; procedure, shortened: as §1
Salmonella = test: Antibacterial activity against Salmonella sp. CECT 456 up to 40 ug/mL by broth microdilution method; type: functional, organism-based; procedure, shortened: as §1
Pseudomonas aeruginosa = test: Antibacterial activity against Pseudomonas aeruginosa AK 958 up to 40 ug/mL by broth microdilution method; type: functional, organism-based; procedure, shortened: as §1
Candida albicans = test: Antifungal activity against Candida albicans UBC1 up to 40 ug/mL by broth microdilution method; type: functional, organism-based
Procedure, shortened: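 The yeast is grown on Sabouraud agar at 37 °C. Compounds are dissolved in DMSO, and the minimal inhibitory concentration is estimated by broth microdilution.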

HeLa = test: Cytotoxicity against human HeLa cells after 48 hrs by MTT assay; type: functional, cell-based
Procedure, shortened: (§2)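 Monolayers are cultured in DMEM with 5% fetal calf serum and 1% penicillin-streptomycin at 37 °C, 5% CO2 and 90% humidity. Exponentially growing cells (2 × 10^4 cells/well) are exposed to a range of compound concentrations for 48 h at 37 °C. Viability is read by colorimetric MTT reduction.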

HEp-2 = test: Cytotoxicity against human Hep2 cells after 48 hrs by MTT assay; type: functional, cell-based; conditions: HEp-2, 48 h; procedure, shortened: as §2
Vero = test: Cytotoxicity against african green monkey Vero cells after 48 hrs by MTT assay; type: cell-based; conditions: Chlorocebus sabaeus; procedure, shortened: as §2

Row | SMILES | Activity (Staphylococcus aureus) | Activity [1] | Activity [2] | Activity (Enterococcus faecalis) | Activity (Bacillus subtilis) | Activity (Bacillus cereus) | Activity (Bacillus pumilus) | Activity (Priestia megaterium) | Activity [3] | Activity (Escherichia coli) | Activity (Proteus mirabilis) | Activity (Salmonella) | Activity (Pseudomonas aeruginosa) | Activity (Candida albicans) | IC50 (HeLa) [µg/mL] | IC50 (HEp-2) [µg/mL] | IC50 (Vero) [µg/mL]
1 | CC(C)[C@@H]1CC[C@]2(C)CC[C@]3(C)[C@@H](CC[C@@H]4[C@@]5(C)CC[C@H](OC(=O)/C=C/c6ccc(O)c(O)c6)C(C)(C)[C@@H]5CC[C@]43C)[C@@H]12 | inactive | inactive | inactive | inactive | inactive | inactive | inactive | inactive | inactive | inactive | inactive | inactive | inactive | inactive | > 10 | > 10 | > 10
2 | C=C(C)[C@@H]1CC[C@]2(CO)CC[C@]3(C)[C@@H](CC[C@@H]4[C@@]5(C)CCC(=O)C(C)(C)[C@@H]5[C@H](O)C[C@]43C)[C@@H]12 | inactive | inactive | inactive | inactive | inactive | inactive | inactive | inactive | inactive | inactive | inactive | inactive | inactive | inactive | > 10 | > 10 | > 10
3 | C=C(CO)[C@@H]1CC[C@]2(CO)CC[C@]3(C)[C@@H](CC[C@@H]4[C@@]5(C)CCC(=O)C(C)(C)[C@@H]5CC[C@]43C)[C@@H]12 | inactive | inactive | inactive | inactive | inactive | inactive | inactive | inactive | inactive | inactive | inactive | inactive | inactive | inactive | 4 (≈ 8.76 µM) | 7.1 (≈ 15.5 µM) | > 10
4 | C=C(C)[C@@H]1CC[C@]2(CO)CC[C@]3(C)[C@H](C[C@@H](O)[C@@H]4[C@@]5(C)CC[C@@H](O)C(C)(C)[C@@H]5CC[C@]43C)[C@@H]12 | inactive | inactive | inactive | inactive | inactive | inactive | inactive | inactive | inactive | inactive | inactive | inactive | inactive | inactive | > 10 | > 10 | > 10
5 | C=C(C)[C@@H]1CC[C@]2(CO)CC[C@]3(C)[C@H](CC[C@@H]4[C@@]5(C)CC[C@H](O)C(C)(C)[C@@H]5[C@H](O)C[C@]43C)[C@@H]12 | inactive | inactive | inactive | inactive | inactive | inactive | inactive | inactive | inactive | inactive | inactive | inactive | inactive |  | > 10 | > 10 | > 10
6 | C=C(C)[C@@H]1CC[C@]2(CO)CC[C@]3(C)[C@H](CC[C@@H]4[C@@]5(C)CC[C@H](OC(=O)/C=C/c6ccc(O)c(O)c6)C(C)(C)[C@@H]5CC[C@]43C)[C@@H]12 | inactive | inactive | inactive | inactive | inactive | inactive | inactive | inactive | inactive | inactive | inactive | inactive | inactive | inactive | > 10 | > 10 | > 10
7 | C=C(C)[C@@H]1CC[C@]2(CO)CC[C@]3(C)[C@H](CC[C@@H]4[C@@]5(C)C=CC(=O)C(C)(C)[C@@H]5CC[C@]43C)[C@@H]12 | inactive | inactive | inactive | inactive | inactive | inactive | inactive | inactive | inactive | inactive | inactive | inactive | inactive |  | > 10 | > 10 | > 10
8 | C=C(C)[C@@H]1CC[C@]2(C)CC[C@]3(C)[C@@H](CC[C@@H]4[C@@]5(C)[C@@H](O)C[C@@H](O)C(C)(C)[C@@H]5CC[C@]43C)[C@@H]12 | inactive | inactive | inactive | inactive | inactive | inactive | inactive | inactive | inactive | inactive | inactive | inactive | inactive | inactive | > 10 | > 10 | > 10
9 | C=C(C)[C@@H]1CC[C@]2(CO)CC[C@]3(C)[C@H](CC[C@@H]4[C@@]5(C)CC[C@@H](O)C(C)(C)[C@@H]5CC[C@]43C)[C@@H]12 [3-EPI-BETULIN] | inactive | inactive | inactive | inactive | inactive | inactive | inactive | inactive | inactive | inactive | inactive | inactive | inactive | inactive | > 10 | > 10 | > 10
10 | C=C(C)[C@@H]1CC[C@]2(CO)CC[C@]3(C)[C@H](CC[C@@H]4[C@@]5(C)CC[C@H](O)C(C)(C)[C@@H]5CC[C@]43C)[C@@H]12 [BETULIN] | inactive | inactive | inactive | inactive | inactive | inactive | inactive | inactive | inactive | inactive | inactive | inactive | inactive | inactive | > 10 | > 10 | > 10
